CHO parental Ca – signal in parental CHO cells, OX1R antagonist counter-screen; inhibition, % at 5.6 µM; parental CHO-K1, ATP-induced calcium, Fluo-8 fluorescence; 0.63% of 330,000 active; AID 463079;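 active = inhibition above that plate's mean sample inhibition plus 3 SD, cut at about 26% in these data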;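 note: 0% = ATP-challenged DMSO wells and 100% = DMSO wells without ATP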
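Material: parental CHO cells / Compound: single nominal dose of 5.6 µM per compound / Signal: Fluo-8 fluorescence / Replicates: singlicate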
OX1R antag-1 – antagonists of human orexin 1 receptor; inhibition, % at 5 µM; AID 434989; CHO/OX1R cells, Fluo-8 calcium fluorescence, orexin A; 0.43% of 330,000 active; O43613;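 active = inhibition above its plate's threshold, mean inhibition of all tested compounds on the plate plus 3 SD, cut at about 37% in these data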;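 note: 0% = orexin A challenge wells and 100% = SB-334867-A antagonist wells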
Target sequence (O43613 whole entry, looked up): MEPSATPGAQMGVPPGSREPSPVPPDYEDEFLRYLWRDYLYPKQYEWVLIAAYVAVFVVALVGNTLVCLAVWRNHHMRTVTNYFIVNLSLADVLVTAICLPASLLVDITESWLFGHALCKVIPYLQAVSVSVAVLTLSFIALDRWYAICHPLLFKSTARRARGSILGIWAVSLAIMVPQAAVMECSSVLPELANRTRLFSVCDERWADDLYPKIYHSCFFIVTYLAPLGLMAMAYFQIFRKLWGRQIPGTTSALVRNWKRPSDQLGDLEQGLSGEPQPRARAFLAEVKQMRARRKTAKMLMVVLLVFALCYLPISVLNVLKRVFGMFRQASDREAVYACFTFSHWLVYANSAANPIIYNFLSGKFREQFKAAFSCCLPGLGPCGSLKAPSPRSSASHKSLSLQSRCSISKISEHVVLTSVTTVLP
OX1R antag-2 – antagonists of human orexin 1 receptor (OX1R) | O43613 | OX1R-expressing cells, FRET antagonist read-out | inhibition, % at 6.6 µM | 1.8% of 330,000 active | AID 485270; in the data active = inhibition mostly above about 38%, no sharp cut-off; inactive = mostly below about 40%;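 note: 0% = agonist challenge alone and 100% = reference antagonist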
TAAR1 antag – human TAAR1 antagonism | CHO RD-HGA16 TAAR1, Fluo-8 calcium fluorescence, antagonist | inhibition, % at 3 µM | 1.5% of 360,000 active | AID 624466 | Q96RJ0;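 active = inhibition above a per-plate cutoff, the mean inhibition of test compounds on that plate plus 3 SD, cut at about 49% in these data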;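 note: 0% = DMSO plus EC80 beta-PEA response and 100% = DMSO alone without agonist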
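Material: RD-HGA16 CHO cells with stable hTAAR1 and Gα16; Dosing: single nominal final test compound concentration of 3 µM; Schedule: seeding 17-24 h prior, 75-min 37 °C, 30-min RT dye loading; Detection: kinetic Fluo-8 calcium fluorescence measurement; Measure: % inhibition from peak post-agonist over basal fluorescence ratio; Benchmarks: vehicle and agonist controls.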
TAAR1 ag – agonists of human TAAR1; Q96RJ0; CHO RD-HGA16 TAAR1, Fluo-8 calcium fluorescence; vehicle wells 0%, saturating PEA agonist 100%; activation, % at 3 µM; 0.99% of 360,000 active; AID 624467;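 active = activation above the mean activation of all test compounds in the run plus 3 SD, cut at about 38% in these data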
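System: CHO-derived RD-HGA16 cells with stable Gα16 and human TAAR1 / Times: 17-24 h plating, Fluo-8 75 min 37 °C, 30 min RT / Technique: calcium-sensitive Fluo-8 signal, excitation 470-495, emission 515-575 nm / Measure: % activation relative to PEA EC100 response / Benchmarks: DMSO and PEA EC100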
The depositor's hits bear a star; x = not tested or not shown. The list is not random: actives were taken first. Their share in the collection is about 4%.

SMILES	CHO parental Ca	OX1R antag-1	OX1R antag-2	TAAR1 antag	TAAR1 ag
c1cc(-c2cc3cc4c(cc3cn2)OCO4)cs1	-1	20	70*	-2	9
CCN1C(=O)c2c(C)nc3ccccc3c2C1=O	-14	-20	39*	x	x
O=[N+]([O-])c1ccc(C=NNC(=S)NN=Cc2ccc([N+](=O)[O-])cc2)cc1	x	x	x	21	1
CCOC(=O)c1nn(-c2cccc(OC)c2)c2nc(Nc3ccccc3)cc(=O)n12	94*	-5	14	33	27
O=C(/C=C/c1cccc([N+](=O)[O-])c1)NCc1cccnc1	5	-14	72*	-6	1
CCSc1nsc(NC(=O)Nc2cccc(OC)c2)n1	43*	29	52*	32	9
COc1ccc(-c2cnc(SCC(=O)Nc3ccc4c(c3)OCO4)n2Cc2ccco2)cc1	x	x	x	51*	12
COc1ccc2cc3cc(C(=O)NCC4CCCO4)oc3nc2c1 (stereo not given)	-10	-4	74*	-16	3
O=C(COC(=O)c1ccc(O)cc1)Nc1cc(C(F)(F)F)ccc1Cl	-5	-7	2	4	38*
CC(C)CNS(=O)(=O)c1ccc(CCC(=O)Nc2cc(Cl)ccc2Oc2ccccc2)cc1	21	22	43	63*	7
CC(C)N(C)c1ncnc2c1ncn2[C@H]1CN(Cc2ccc(-c3ccccc3)cc2)C[C@@H](CO)O1	x	x	x	-9	6
O=C(NN=Cc1ccc(O)cc1)C(=O)NN=Cc1ccc(O)cc1	x	x	x	5	0
O=c1[nH]c2ccccc2nc1C(Nc1ccccc1)c1ccccc1 (stereo not given)	-24	-34	6	0	-3
CCc1ccc2[nH]c(=O)c(CN(Cc3ccccc3)C(=O)Nc3ccccc3OC)cc2c1	-36	-43	20	35	5
CCN(CC)CCNC(=O)c1ccc(NC(=O)c2ccc(C(=O)c3ccccc3)cc2)cc1	-26	-14	13	7	3
CCCn1c(SCC(=O)Nc2ccc(F)c(Cl)c2)nc(O)cc1=O	30*	13	4	-31	2
O=C(Nc1ccc([N+](=O)[O-])cc1)c1cc2ccccc2nc1Cl	-2	8	26	51*	9
COc1ccccc1-c1cccc(-c2nc(C(=O)N3CCCCC3)cc3c2[C@H](CCO)N(S(=O)C(C)(C)C)C3)c1 (stereo not given in full)	x	x	x	58*	15
Cc1ccc(SCC(=O)OCC(=O)NC(C)c2ccc(Br)cc2)cc1 (stereo not given)	-6	-15	-3	-40	6
COCCCNC(=O)CN(c1cc([N+](=O)[O-])ccc1OC)S(C)(=O)=O	-6	-7	10	1	1
COc1ccc(-c2nn(-c3ccccc3)cc2/C=N/NC(=O)c2ccc3c(c2)OCO3)cc1	3	-5	56	x	x
COc1cc(NC(=O)[C@H]2CCCN2S(=O)(=O)c2cccc3cccnc23)cc(OC)c1OC	-19	-15	41	-5	5
CCC(C)/C(C)=N/Nc1ccc(S(N)(=O)=O)cc1[N+](=O)[O-] (stereo not given)	21	-19	76*	-5	0
C/C(=N\Nc1nc2ccccc2nc1C)c1ccccc1O	6	-10	64*	7	1
COc1ccc(-c2cc(C(=O)Nc3ccccc3SC)no2)cc1	-8	-12	18	-14	2
SMILES	CHO parental Ca	OX1R antag-1	OX1R antag-2	TAAR1 antag	TAAR1 ag
COc1cc(/C=N/Nc2ccccn2)ccc1O	1	-13	5	-14	7
CCCN1C(=O)S/C(=C/c2ccc(N3CCOCC3)o2)C1=O	-7	-20	30	22	19
C[C@H](O)[C@@H]1C(=O)N2CCc3c([nH]c4c(-c5ccccc5)cccc34)[C@@H]2C[C@@H]1N(C)C(=S)NCCc1ccccc1	x	x	x	-14	19
O=[N+]([O-])c1cc(Br)c2c(c1)CCN2	x	x	x	-24	-1
Cc1ccc(-c2cc(C(=O)N3N=C(C(F)F)CC3(O)C(F)F)c3ccccc3n2)cc1C (stereo not given)	45*	10	26	-3	9
Cc1cccc(C)c1-n1c(C)cc(/C=N\Nc2ccc([N+](=O)[O-])cn2)c1C	5	20	44	51*	15
O=C1C2C3C=CC(C3)C2C(=O)N1c1ccc(N2CCN(c3ccccn3)CC2)c([N+](=O)[O-])c1 (stereo not given)	63*	29	45	24	8
COc1ccc(NC(=O)n2ncc3c(C)cccc32)cc1OC	-21	-29	35*	-19	2
COc1cc(C2Nc3ccc4ncccc4c3C3=C2C(=O)CCC3)cc(OC)c1O (stereo not given)	-9	-14	68*	-2	7
COc1cc(/C=C2\CCCc3c2nc2ccccc2c3C(=O)O)cc(OC)c1O	-5	-13	10	0	7
O=C(NCCO)/C(=C\c1ccc([N+](=O)[O-])o1)NC(=O)c1ccccc1	-14	-15	65*	17	3
CC(Sc1nc(N)cc(=O)[nH]1)C(=O)Nc1sc2c(c1C#N)CCCC2 (stereo not given)	34*	31	11	10	9
CC(C)(C)C(=O)NCc1ccc(C(=O)CN2C(=O)NC3(CCCC3)C2=O)s1	x	x	x	-1	1
CS(=O)(=O)N(CC(O)CON=C1c2ccccc2-c2ccccc21)c1ccc(F)cc1 (stereo not given)	-5	25	20	43	16
Cc1cc(SCC(=O)N2CCC(c3noc4ccc(F)cc34)CC2)nc2ccccc12	-11	-27	49*	13	11
O=C(O)CCSc1nc2ccccc2n1CCOc1ccccc1	-2	-11	4	14	4
CCCc1cc(=O)[nH]c(SCC(=O)N2CCc3cc(OC)c(OC)cc3C2)n1	-5	-1	-1	-8	15
CC(C)(C)c1cc[n+](C2=C([O-])c3ccccc3C(=O)/C2=N\S(=O)(=O)c2cccs2)cc1	-15	-23	77*	-19	3
O=C(CNC(=O)c1ccc(S(=O)(=O)N2CCCC2)cc1)N/N=C/c1ccccc1	-6	-11	14	-6	22
CN(Cc1ccccc1)C(=O)c1cc2ccccc2o1	-10	6	10	10	2
COC(=O)C(=O)/C=C(\O)c1c(C)cc(C)cc1C	-2	0	1	-44	0
O=C(Nc1ccc([N+](=O)[O-])cc1)Nc1ccc(Cl)cc1F	43*	48*	40	-1	17
COc1cccc(-c2nnc(NC(=O)c3ccco3)s2)c1	-17	-2	53*	10	4
CCOc1ccc(-c2nnc(-c3cccs3)o2)cc1	-12	-25	21	-1	1
O=c1[nH]c2cc(Cl)c([N+](=O)[O-])nc2[nH]1	-7	-14	28	0	5
COc1ccccc1N(C)S(=O)(=O)c1ccc(C(=O)NCC2CCCCC2)cc1	-17	1	6	53*	12

Screening results as filed in PubChem BioAssay.
